Assay results published in ChEMBL document CHEMBL1909506, “Synthesis and anti-tumor activities of N'-benzylidene-2-(4-oxothieno[2,3-d]pyrimidin-3(4H)-yl)acetohydrazone derivatives” (Bioorg Med Chem Lett, 2011).
Active and inactive are the calls of the source. The calls are words filed in the database; no cut-off is given here.

Experiments:
A549 [1] = assay: Cytotoxicity against human A549 cells assessed as growth inhibition at 20 uM after 48 hrs by MTT assay; type: functional; details: for inhibition of growth at 20 µM: A549, 48 h, read-out: GI
Outline: (§1)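 Single-concentration screen at 20 µM. Cell growth inhibition read by standard MTT assay after 48 h treatment and expressed as inhibition ratio.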

HeLa [2] = assay: Cytotoxicity against human HeLa cells assessed as growth inhibition at 20 uM after 48 hrs by MTT assay; type: functional; details: for inhibition of growth at 20 µM: read-out: GI; outline: as §1
MDA-MB-231 [3] = assay: Cytotoxicity against human MDA-MB-231 cells assessed as growth inhibition at 20 uM after 48 hrs by MTT assay; type: functional; details: for inhibition of growth at 20 µM: MDA-MB-231, 48 h, read-out: GI; outline: as §1
[4] = biological target: Induced myeloid leukemia cell differentiation protein Mcl-1 (Homo sapiens) (UniProt Q07820); assay: Inhibition of mouse/human MCL1 expressed in Escherichia coli BL21 at 1 uM to 50 uM using FAM-labeled Bid-BH3 as tracer by fluorescence polarization assay
HEK-293T = assay: Cytotoxicity against human HEK293T cells assessed as growth inhibition after 48 hrs by MTT assay; type: cell-based
Outline: (§2)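 Dose-response MTT assay, 48 h exposure. Compounds run at multiple concentrations; IC50 taken as the concentration giving 50% growth inhibition. HEK-293T (human embryonic kidney cells transformed with adenovirus 5 DNA and SV40 large T-antigen) served as the normal-cell model.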

HeLa [5] = assay: Induction of apoptosis in human HeLa cells assessed as sub-diploid DNA content at 20 uM after 24 hrs using PI staining by flow cytometry (reference value: 6%); type: functional
HeLa [6] = assay: Induction of apoptosis in human HeLa cells assessed as increase in level of cleaved caspase-3 at 20 uM after 12 hrs by immunoblotting; type: functional, cell-based
HeLa [7] = assay: Induction of apoptosis in human HeLa cells assessed as increase in level of cleaved PARP at 20 uM after 12 hrs by immunoblotting; type: functional, cell-based
HeLa [8] = assay: Cytotoxicity against human HeLa cells assessed as growth inhibition after 48 hrs by MTT assay; type: functional, cell-based; outline: as §2
A549 [9] = assay: Cytotoxicity against human A549 cells assessed as growth inhibition after 48 hrs by MTT assay; type: functional, cell-based; details: for IC50: A549, 48 h; outline: as §2
MDA-MB-231 [10] = assay: Cytotoxicity against human MDA-MB-231 cells assessed as growth inhibition after 48 hrs by MTT assay; type: functional, cell-based; details: for IC50: MDA-MB-231, 48 h; outline: as §2
[11] = biological target: Induced myeloid leukemia cell differentiation protein Mcl-1 (Homo sapiens) (UniProt Q07820); assay: Inhibition of mouse/human MCL1 expressed in Escherichia coli BL21 at 50 uM using FAM-labeled Bid-BH3 as tracer by fluorescence polarization assay

Row | Compound | inhibition of growth at 20 µM (A549 [1]) | inhibition of growth at 20 µM (HeLa [2]) | inhibition of growth at 20 µM (MDA-MB-231 [3]) | inhibition [4] | growth inhibition (GI) (A549 [1]) | growth inhibition (GI) (HeLa [2]) | growth inhibition (GI) (MDA-MB-231 [3]) | other results
1 | O=C(Cn1cnc2sc3c(c2c1=O)CCCCC3)N/N=C/c1ccccc1O | 29% | 36% | 40% | inactive |  |  |  | 
2 | O=C(Cn1cnc2scc(-c3ccc(Cl)cc3)c2c1=O)N/N=C/c1ccccc1O | 48% | 43% | 39% | inactive |  |  |  | 
3 | Cc1csc2ncn(CC(=O)N/N=C/c3ccc(Cl)c(F)c3)c(=O)c12 |  |  |  | inactive | inactive | inactive | inactive | 
4 | N#Cc1ccc(/C=N/NC(=O)Cn2cnc3sc4c(c3c2=O)CCCCC4)cc1 | 10% | 11% | 14% | inactive |  |  |  | 
5 | O=C(Cn1cnc2scc(-c3ccc4ccccc4c3)c2c1=O)N/N=C/c1cccc([N+](=O)[O-])c1 |  |  |  | inactive | inactive | inactive | inactive | 
6 | O=C(Cn1cnc2sc3c(c2c1=O)CCC3)N/N=C/c1ccccc1O | 22% | 23% | 36% | inactive |  |  |  | 
7 | O=C(Cn1cnc2scc(-c3ccc4ccccc4c3)c2c1=O)N/N=C/c1ccc(Cl)c([N+](=O)[O-])c1 | 69% | 69% | 55% | inactive |  |  |  | IC50 (HEK-293T): > 50 µM; Activity (HeLa [5]): 20%; Activity (HeLa [6]): Active; Activity (HeLa [7]): Active; IC50 (HeLa [8]): 24 µM; growth inhibition (GI) (HeLa [8]): Dose-dependent effect; growth inhibition (GI) (A549 [9]): Dose-dependent effect; IC50 (A549 [9]): 13 µM; growth inhibition (GI) (MDA-MB-231 [10]): Dose-dependent effect; IC50 (MDA-MB-231 [10]): 20 µM
8 | O=C(Cn1cnc2sc3c(c2c1=O)CCCCC3)N/N=C/c1ccc(O)cc1 |  |  |  | inactive | inactive | inactive | inactive | 
9 | O=C(Cn1cnc2scc(-c3ccc(Cl)cc3)c2c1=O)N/N=C/c1cccc([N+](=O)[O-])c1 |  |  |  | inactive | inactive | inactive | inactive | 
10 | O=C(Cn1cnc2sc3c(c2c1=O)CCC3)N/N=C/c1ccc(Cl)c(F)c1 | 47% | 54% | 29% | inactive |  |  |  | 
11 | Cc1cc(-c2csc3ncn(CC(=O)N/N=C/c4ccccc4O)c(=O)c23)ccc1Cl | 35% | 33% | 37% | inactive |  |  |  | 
12 | N#Cc1ccc(/C=N/NC(=O)Cn2cnc3sc4c(c3c2=O)CCC4)cc1 |  |  |  | inactive | inactive | inactive | inactive | 
13 | O=C(Cn1cnc2scc(-c3ccc(Cl)cc3)c2c1=O)N/N=C/c1ccc(O)c(O)c1 |  |  |  | inactive | inactive | inactive | inactive | 
14 | O=C(Cn1cnc2sc3c(c2c1=O)CCCC3)N/N=C/c1ccc(Cl)c([N+](=O)[O-])c1 | 10% | 27% | 38% | inactive |  |  |  | 
15 | O=C(Cn1cnc2sc3c(c2c1=O)CCCCC3)N/N=C/c1cccc(O)c1 |  |  |  | inactive | inactive | inactive | inactive | 
16 | O=C(Cn1cnc2scc(-c3ccc4ccccc4c3)c2c1=O)N/N=C/c1ccc(O)c(O)c1 |  |  |  | inactive | inactive | inactive | inactive | inhibition [11]: 40%
17 | O=C(Cn1cnc2sc3c(c2c1=O)CCC3)N/N=C/c1cccc(O)c1 |  |  |  | inactive | inactive | inactive | inactive | 
18 | N#Cc1ccc(/C=N/NC(=O)Cn2cnc3scc(-c4ccc5ccccc5c4)c3c2=O)cc1 |  |  |  | inactive | inactive | inactive | inactive | 

Row | Compound | inhibition of growth at 20 µM (A549 [1]) | inhibition of growth at 20 µM (HeLa [2]) | inhibition of growth at 20 µM (MDA-MB-231 [3]) | inhibition [4] | growth inhibition (GI) (A549 [1]) | growth inhibition (GI) (HeLa [2]) | growth inhibition (GI) (MDA-MB-231 [3]) | other results
19 | O=C(Cn1cnc2sc3c(c2c1=O)CCC3)N/N=C/c1ccc(Cl)c([N+](=O)[O-])c1 |  | 34% | 41% | inactive | inactive |  |  | 
20 | Cc1csc2ncn(CC(=O)N/N=C/c3ccc(C#N)cc3)c(=O)c12 |  |  |  | inactive | inactive | inactive | inactive | 
21 | O=C(Cn1cnc2scc(-c3ccc4ccccc4c3)c2c1=O)N/N=C/c1ccccc1O | 44% | 22% | 36% | inactive |  |  |  | 
22 | O=C(Cn1cnc2scc(-c3ccc4ccccc4c3)c2c1=O)N/N=C/c1ccc(Cl)c(F)c1 |  |  |  | inactive | inactive | inactive | inactive | 
23 | O=C(Cn1cnc2scc(-c3ccccc3)c2c1=O)N/N=C/c1ccc(Cl)c(F)c1 |  |  |  | inactive | inactive | inactive | inactive | 
24 | N#Cc1ccc(/C=N/NC(=O)Cn2cnc3scc(-c4ccccc4)c3c2=O)cc1 |  |  |  | inactive | inactive | inactive | inactive | 
25 | Cc1csc2ncn(CC(=O)N/N=C/c3ccccc3O)c(=O)c12 |  |  | 30% | inactive | inactive | inactive |  | inhibition [11]: 40%
26 | O=C(Cn1cnc2scc(-c3ccc(Cl)cc3)c2c1=O)N/N=C/c1ccc(Cl)c(F)c1 |  |  |  | inactive | inactive | inactive | inactive | 
27 | N#Cc1ccc(/C=N/NC(=O)Cn2cnc3sc4c(c3c2=O)CCCC4)cc1 |  |  |  | inactive | inactive | inactive | inactive | 
28 | O=C(Cn1cnc2sc3c(c2c1=O)CCC3)N/N=C/c1ccc(O)cc1 | 27% | 29% | 25% | inactive |  |  |  | 
29 | N#Cc1ccc(/C=N/NC(=O)Cn2cnc3scc(-c4ccc(Cl)cc4)c3c2=O)cc1 |  |  |  | inactive | inactive | inactive | inactive | 
30 | O=C(Cn1cnc2sc3c(c2c1=O)CCCC3)N/N=C/c1ccccc1O | 18% | 34% | 29% | inactive |  |  |  | IC50 (HEK-293T): > 50 µM; IC50 (HeLa [8]): 40 µM; IC50 (A549 [9]): > 50 µM; IC50 (MDA-MB-231 [10]): 16 µM
31 | O=C(Cn1cnc2sc3c(c2c1=O)CCCC3)N/N=C/c1ccc(Cl)c(F)c1 | 26% | 41% | 39% | inactive |  |  |  | 
32 | O=C(Cn1cnc2sc3c(c2c1=O)CCCC3)N/N=C/c1ccc(C(F)(F)F)cc1 | 23% | 34% | 30% | inactive |  |  |  | 
33 | O=C(Cn1cnc2scc(-c3ccccc3)c2c1=O)N/N=C/c1ccccc1O | 26% | 31% | 30% | inactive |  |  |  | 
34 | Cc1csc2ncn(CC(=O)N/N=C/c3ccc(Cl)c([N+](=O)[O-])c3)c(=O)c12 | 13% | 18% | 13% | inactive |  |  |  | 
35 | O=C(Cn1cnc2sc3c(c2c1=O)CCCCC3)N/N=C/c1ccc(Cl)c(F)c1 | 43% | 50% | 28% | inactive |  |  |  | 
